The values that follow come from ChEMBL document CHEMBL1125833, “Anxiolytic properties of certain annelated [1,2,4]triazolo[1,5-c]pyrimidin-5(6H)-ones” (J Med Chem, 1991).

SMILES strings stand for the structures.

For assay [1], the target named is GABA-A receptor; anion channel (Rattus norvegicus) (UniProt O09028+P15431+P18506+P18508+P19969+P20236+P23574+P23576+P28471+P28473+P30191+P62813+P63079+P63138+Q91ZM7+Q9ES14). Put plainly: GABA ratio measured by the IC50 in the absence of GABA compared to the IC50 in the presence of GABA in rats. A digest of the protocol: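 Modified [3H]flunitrazepam binding in rat forebrain, with IC50 measured with and without GABA. Ratio = IC50 without GABA divided by IC50 with GABA.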

The test system of a further assay is Rattus norvegicus. Put plainly: Anxiolytic response at 10 mg/Kg measured by antagonism of pentylenetetrazole discriminative stimuli in rats. It counts as functional.
In assay [2] the target is GABA-A receptor; anion channel. Nature of the assay: Displacement of [3H]flunitrazepam (FNZ) from GABA-A benzodiazepine receptor in rat forebrain.

One may read the inhibition in vivo as how much of the control response was suppressed. A low value points to a weak effect. By IC50 is commonly meant the point on the concentration scale where inhibition reaches its midpoint. For the compound `Oc1nc2c(c3nc(-c4ccccc4F)nn13)CN(Cc1ccccn1)CC2`, the GABA ratio in assay [1] was 1.65. In addition, in the assay on Rattus norvegicus, 10 mg/kg produced 50% inhibition in vivo. Further, the IC50 in assay [2] was 640 pM.
